Calls of active or inactive are those of the source. The rule behind the calls is not given here.
Columns and labels:
[1] = n-octanol/phosphate buffered saline partition coefficient, log D of the compound measured at pH 7.4 by shake flask method based HPLC analysis; type: physicochemical
T47D [2] = assay: Induction of apoptosis in human T47D cells assessed as increase in late apoptotic cells at 20 to 40 nM incubated for 48 hrs by annexin V FITC and propidium iodide staining based flow cytometry; type: functional, cell-based
How it was run: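 Annexin V-FITC/PI double staining with flow-cytometric readout. MDA-MB-231, T-47D, SiHa and HeLa cells were treated with graded concentrations for 48 h. MDA-MB-231 and T-47D were grown in DMEM and SiHa in 1640 medium, each with 10% FBS and 1% penicillin/streptomycin at 37°C under 5% CO2. Early- and late-stage apoptotic fractions were scored.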

[3] = MRT (0 to t) in Sprague-Dawley rat at 10 mg/kg, iv by HPLC-MS analysis; type: ADME, organism-based; conditions: in vivo
[4] = target: Aurora kinase B (Homo sapiens) (UniProt Q96GD4); assay: Inhibition of recombinant full length human Aurora-B at 1 uM using AKRRRLSSLRA as substrate incubated for 40 mins in presence of [gamma-33P]-ATP by scintillation counting method relative to control
How it was run: (§1)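 Kinase panel profiling at 1 μM performed by Eurofins KinaseProfiler; percent inhibition reported as mean of two independent experiments.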

Saccharomyces cerevisiae = assay: Inhibition of recombinant fungi CK1 (2 to 298 residues) at 1 uM using KRRRALS(p)VAS as substrate incubated for 40 mins in presence of [gamma-33P]-ATP by scintillation counting method relative to control; how it was run: as §1
[5] = target: Proto-oncogene tyrosine-protein kinase Src (Homo sapiens) (UniProt P12931); assay: Inhibition of full length recombinant human c-SRC at 1 uM using KVEKIGEGTYGVV as substrate incubated for 40 mins in presence of [gamma-33P]-ATP by scintillation counting method relative to control; how it was run: as §1
[6] = target: Ephrin type-B receptor 3 (Homo sapiens) (UniProt P54753); assay: Inhibition of recombinant human EPhB3 (599 to 920 residues) at 1 uM using poly (Glu, Tyr) 4:1 as substrate incubated for 40 mins in presence of [gamma-33P]-ATP by scintillation counting method relative to control
[7] = target: MAP kinase-activated protein kinase 2 (Homo sapiens) (UniProt P49137); assay: Inhibition of recombinant human MAPKAPK2 (46 to end residues) at 1 uM using KKLNRTLSVA as substrate incubated for 40 mins in presence of [gamma-33P]-ATP by scintillation counting method relative to control
[8] = target: NUAK family SNF1-like kinase 2 (Homo sapiens) (UniProt Q9H093); assay: Inhibition of recombinant human full length NUAK2 at 1 uM using KKKVSRSGLYRSPSMPENLNRPR as substrate incubated for 40 mins in presence of [gamma-33P]-ATP by scintillation counting method relative to control
[9] = target: Serine/threonine-protein kinase PAK 1 (Homo sapiens) (UniProt Q13153); assay: Inhibition of recombinant human PAK1 (150 to end residues) at 1 uM using RRRLSFAEPG as substrate incubated for 40 mins in presence of [gamma-33P]-ATP by scintillation counting method relative to control
[10] = target: Testis-specific serine/threonine-protein kinase 3 (Homo sapiens) (UniProt Q96PN8); assay: Inhibition of recombinant human full length TSSK3 at 1 uM using AMARAASAAALARRR as substrate incubated for 40 mins in presence of [gamma-33P]-ATP by scintillation counting method relative to control
How it was run: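 Single-point inhibition at 1 uM measured in a commercial kinase profiling panel (KinaseProfiler); each value is the mean of two independent experiments.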

[11] = target: Serine/threonine-protein kinase TAO3 (Homo sapiens) (UniProt Q9H2K8); assay: Inhibition of recombinant human TAO3 (1 to 411 residues) at 1 uM using myelin basic protein as substrate incubated for 40 mins in presence of [gamma-33P]-ATP by scintillation counting method relative to control
[12] = target: Fibroblast growth factor receptor 2 (Homo sapiens) (UniProt P21802); assay: Inhibition of recombinant human FGFR2 (456 to 770 residues) at 1 uM using poly(Glu, Tyr) 4:1 as substrate incubated for 40 mins in presence of [gamma-33P]-ATP by scintillation counting method relative to control
[13] = target: Fibroblast growth factor receptor 4 (Homo sapiens) (UniProt P22455); assay: Inhibition of recombinant human FGFR4 (442 to 755 residues) at 1 uM using poly(Glu, Tyr) 4:1 as substrate incubated for 40 mins in presence of [gamma-33P]-ATP by scintillation counting method relative to control
How it was run: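 Tested at a single 1 uM in an outsourced commercial kinase-profiling panel, read as percent inhibition. Each value is the mean of two independent experiments.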

[14] = target: Platelet-derived growth factor receptor beta (Homo sapiens) (UniProt P09619); assay: Inhibition of recombinant human PDGFRbeta (557 to end residues) at 1 uM using poly(Glu, Tyr) 4:1 as substrate incubated for 40 mins in presence of [gamma-33P]-ATP by scintillation counting method relative to control
[15] = target: Phosphatidylinositol 4,5-bisphosphate 3-kinase catalytic subunit gamma isoform (Homo sapiens) (UniProt P48736); assay: Inhibition of recombinant human full length PI3K p120gamma at 1 uM using phosphatidylinositol-4, 5-bisphosphate as substrate incubated for 40 mins in presence of [gamma-33P]-ATP by scintillation counting method relative to control
MDA-MB-231 [16] = assay: Induction of cell cycle arrest in human MDA-MB-231 cells assessed as decrease in accumulation in S phase at 20 to 40 nM incubated for 36 hrs by propidium iodide staining based flow cytometry; type: functional
How it was run: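 Cells were treated with graded concentrations for 36 h, then fixed overnight in 70% ice-cold ethanol at 4°C and resuspended in PBS. Staining used 50 µg/ml PI plus 5 µg/ml RNase at 37°C for 30 min. DNA content was analysed by FACS to give G0/G1, S and G2/M fractions.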

MDA-MB-231 [17] = assay: Induction of apoptosis in human MDA-MB-231 cells assessed as decrease in Bcl2 expression at 20 to 40 nM incubated for 48 hrs by Western blot analysis; type: functional, cell-based
How it was run: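 Cells were treated for 48 h, washed three times with PBS, and lysed in RIPA buffer. Immunoblots used anti-Rb, anti-phospho-Rb, anti-Ki67 and anti-Bcl-2 (each 1:1000), with β-actin as loading control.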

T47D [18] = assay: Antiproliferative activity against human T47D cells assessed as reduction in cell viability at 40 nM incubated for 48 hrs by EdU staining based laser scanning confocal microscopy; type: functional
How it was run: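 Cells, 5×10^4, were seeded in 24-well plates and treated for 48 h. They were then labeled using an EdU Apollo 488 imaging kit with Hoechst 33342 nuclear stain and imaged by laser scanning confocal microscopy. Percent EdU-positive cells = EdU-positive/Hoechst-stained × 100%.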

Proto-oncogene tyrosine-protein kinase Src (Homo sapiens), sequence (P12931 2-536 limits assumed): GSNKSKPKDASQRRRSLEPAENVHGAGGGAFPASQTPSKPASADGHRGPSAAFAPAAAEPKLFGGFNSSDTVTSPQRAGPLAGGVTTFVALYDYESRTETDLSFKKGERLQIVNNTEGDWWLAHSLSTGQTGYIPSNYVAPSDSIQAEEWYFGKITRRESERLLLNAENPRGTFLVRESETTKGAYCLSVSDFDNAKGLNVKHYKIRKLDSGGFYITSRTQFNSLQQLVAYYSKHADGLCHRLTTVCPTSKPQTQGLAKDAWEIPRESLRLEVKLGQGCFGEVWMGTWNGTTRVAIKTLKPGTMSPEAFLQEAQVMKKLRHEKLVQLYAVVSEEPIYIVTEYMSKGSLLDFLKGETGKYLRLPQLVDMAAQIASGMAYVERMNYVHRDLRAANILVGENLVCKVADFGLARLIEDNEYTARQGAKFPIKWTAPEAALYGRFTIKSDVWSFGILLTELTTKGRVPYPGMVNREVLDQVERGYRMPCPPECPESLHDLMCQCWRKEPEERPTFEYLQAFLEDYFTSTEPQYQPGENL
Testis-specific serine/threonine-protein kinase 3 (Homo sapiens), sequence (Q96PN8 whole entry): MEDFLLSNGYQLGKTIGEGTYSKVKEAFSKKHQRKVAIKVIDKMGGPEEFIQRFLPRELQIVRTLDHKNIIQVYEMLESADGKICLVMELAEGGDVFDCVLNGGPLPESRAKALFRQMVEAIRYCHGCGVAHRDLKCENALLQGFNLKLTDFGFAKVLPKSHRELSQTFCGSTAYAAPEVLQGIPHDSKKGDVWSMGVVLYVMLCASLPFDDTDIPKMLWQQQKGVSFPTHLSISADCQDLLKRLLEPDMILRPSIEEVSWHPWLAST
MAP kinase-activated protein kinase 2 (Homo sapiens), sequence (P49137 whole entry, looked up): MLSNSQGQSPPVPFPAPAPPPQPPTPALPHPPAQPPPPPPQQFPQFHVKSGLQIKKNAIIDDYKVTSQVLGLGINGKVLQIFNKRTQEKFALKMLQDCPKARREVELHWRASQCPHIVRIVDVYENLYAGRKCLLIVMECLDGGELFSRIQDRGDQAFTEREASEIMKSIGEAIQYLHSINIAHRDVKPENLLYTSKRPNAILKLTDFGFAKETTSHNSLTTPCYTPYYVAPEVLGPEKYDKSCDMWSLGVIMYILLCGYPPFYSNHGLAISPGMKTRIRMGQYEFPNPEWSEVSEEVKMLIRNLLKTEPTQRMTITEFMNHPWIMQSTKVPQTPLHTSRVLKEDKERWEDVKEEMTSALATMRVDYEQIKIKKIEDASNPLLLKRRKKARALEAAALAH
Fibroblast growth factor receptor 2 (Homo sapiens), sequence (P21802 22-821 limits assumed): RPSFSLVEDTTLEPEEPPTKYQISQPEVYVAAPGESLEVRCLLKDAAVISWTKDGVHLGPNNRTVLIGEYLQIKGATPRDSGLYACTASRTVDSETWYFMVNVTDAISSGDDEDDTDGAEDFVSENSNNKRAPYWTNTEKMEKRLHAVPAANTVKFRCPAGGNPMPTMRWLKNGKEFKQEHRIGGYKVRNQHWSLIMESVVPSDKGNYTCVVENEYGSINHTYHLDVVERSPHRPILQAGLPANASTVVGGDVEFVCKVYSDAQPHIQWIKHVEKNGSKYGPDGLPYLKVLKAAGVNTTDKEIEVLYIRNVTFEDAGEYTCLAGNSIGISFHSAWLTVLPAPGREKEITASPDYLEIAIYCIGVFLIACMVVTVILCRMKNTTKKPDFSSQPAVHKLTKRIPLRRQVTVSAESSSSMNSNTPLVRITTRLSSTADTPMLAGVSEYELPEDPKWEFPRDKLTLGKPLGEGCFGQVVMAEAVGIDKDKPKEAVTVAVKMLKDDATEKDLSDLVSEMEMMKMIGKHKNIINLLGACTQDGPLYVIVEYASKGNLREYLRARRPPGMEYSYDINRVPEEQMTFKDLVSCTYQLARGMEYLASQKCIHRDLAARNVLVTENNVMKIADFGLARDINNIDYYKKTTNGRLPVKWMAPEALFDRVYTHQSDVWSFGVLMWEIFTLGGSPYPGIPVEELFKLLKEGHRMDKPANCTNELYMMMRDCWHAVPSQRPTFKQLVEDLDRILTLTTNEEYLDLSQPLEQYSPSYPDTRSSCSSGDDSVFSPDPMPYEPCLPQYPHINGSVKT
Platelet-derived growth factor receptor beta (Homo sapiens), sequence (P09619 whole entry, canonical isoform): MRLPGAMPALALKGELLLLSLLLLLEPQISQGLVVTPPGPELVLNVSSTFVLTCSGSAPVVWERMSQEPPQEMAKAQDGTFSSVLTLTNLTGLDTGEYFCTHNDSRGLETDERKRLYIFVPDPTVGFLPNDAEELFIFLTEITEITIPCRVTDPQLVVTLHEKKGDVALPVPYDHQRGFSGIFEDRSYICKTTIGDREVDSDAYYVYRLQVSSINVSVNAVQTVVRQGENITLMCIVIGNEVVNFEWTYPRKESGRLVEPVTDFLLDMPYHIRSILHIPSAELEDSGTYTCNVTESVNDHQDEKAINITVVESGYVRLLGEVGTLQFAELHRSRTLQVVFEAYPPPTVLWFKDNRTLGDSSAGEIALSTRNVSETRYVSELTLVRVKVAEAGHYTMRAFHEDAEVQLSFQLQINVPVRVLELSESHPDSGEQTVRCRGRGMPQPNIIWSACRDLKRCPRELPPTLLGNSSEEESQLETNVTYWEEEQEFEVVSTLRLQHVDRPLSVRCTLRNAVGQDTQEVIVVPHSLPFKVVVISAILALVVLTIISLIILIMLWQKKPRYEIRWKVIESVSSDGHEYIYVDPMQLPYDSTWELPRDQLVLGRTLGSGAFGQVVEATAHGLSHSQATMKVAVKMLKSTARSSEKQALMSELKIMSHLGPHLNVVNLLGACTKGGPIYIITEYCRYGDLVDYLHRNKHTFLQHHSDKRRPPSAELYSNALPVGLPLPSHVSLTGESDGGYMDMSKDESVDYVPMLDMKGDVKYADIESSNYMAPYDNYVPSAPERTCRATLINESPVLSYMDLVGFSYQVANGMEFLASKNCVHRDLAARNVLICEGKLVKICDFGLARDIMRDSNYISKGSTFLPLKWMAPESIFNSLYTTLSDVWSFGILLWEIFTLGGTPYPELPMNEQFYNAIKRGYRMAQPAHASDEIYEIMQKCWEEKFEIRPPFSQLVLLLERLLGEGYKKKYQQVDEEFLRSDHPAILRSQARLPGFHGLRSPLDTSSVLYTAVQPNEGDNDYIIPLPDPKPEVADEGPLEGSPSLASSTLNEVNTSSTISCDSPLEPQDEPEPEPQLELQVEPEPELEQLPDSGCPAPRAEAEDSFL
Serine/threonine-protein kinase PAK 1 (Homo sapiens), sequence (Q13153 whole entry): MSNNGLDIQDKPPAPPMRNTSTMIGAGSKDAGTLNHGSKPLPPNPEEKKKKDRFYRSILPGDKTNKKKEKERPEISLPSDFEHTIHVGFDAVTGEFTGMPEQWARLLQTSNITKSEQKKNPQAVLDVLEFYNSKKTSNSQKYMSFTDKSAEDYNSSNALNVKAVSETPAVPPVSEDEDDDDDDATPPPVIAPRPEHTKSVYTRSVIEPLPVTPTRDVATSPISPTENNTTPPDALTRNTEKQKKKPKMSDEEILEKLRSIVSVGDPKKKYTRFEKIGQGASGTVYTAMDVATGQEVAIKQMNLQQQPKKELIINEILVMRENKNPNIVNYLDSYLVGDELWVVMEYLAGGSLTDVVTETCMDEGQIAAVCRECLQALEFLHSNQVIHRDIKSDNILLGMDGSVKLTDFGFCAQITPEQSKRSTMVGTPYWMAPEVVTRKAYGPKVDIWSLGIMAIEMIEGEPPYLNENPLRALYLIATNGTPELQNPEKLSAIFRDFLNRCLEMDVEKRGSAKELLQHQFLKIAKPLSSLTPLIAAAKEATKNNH
Ephrin type-B receptor 3 (Homo sapiens), sequence (P54753 whole entry, the tested form may be a part): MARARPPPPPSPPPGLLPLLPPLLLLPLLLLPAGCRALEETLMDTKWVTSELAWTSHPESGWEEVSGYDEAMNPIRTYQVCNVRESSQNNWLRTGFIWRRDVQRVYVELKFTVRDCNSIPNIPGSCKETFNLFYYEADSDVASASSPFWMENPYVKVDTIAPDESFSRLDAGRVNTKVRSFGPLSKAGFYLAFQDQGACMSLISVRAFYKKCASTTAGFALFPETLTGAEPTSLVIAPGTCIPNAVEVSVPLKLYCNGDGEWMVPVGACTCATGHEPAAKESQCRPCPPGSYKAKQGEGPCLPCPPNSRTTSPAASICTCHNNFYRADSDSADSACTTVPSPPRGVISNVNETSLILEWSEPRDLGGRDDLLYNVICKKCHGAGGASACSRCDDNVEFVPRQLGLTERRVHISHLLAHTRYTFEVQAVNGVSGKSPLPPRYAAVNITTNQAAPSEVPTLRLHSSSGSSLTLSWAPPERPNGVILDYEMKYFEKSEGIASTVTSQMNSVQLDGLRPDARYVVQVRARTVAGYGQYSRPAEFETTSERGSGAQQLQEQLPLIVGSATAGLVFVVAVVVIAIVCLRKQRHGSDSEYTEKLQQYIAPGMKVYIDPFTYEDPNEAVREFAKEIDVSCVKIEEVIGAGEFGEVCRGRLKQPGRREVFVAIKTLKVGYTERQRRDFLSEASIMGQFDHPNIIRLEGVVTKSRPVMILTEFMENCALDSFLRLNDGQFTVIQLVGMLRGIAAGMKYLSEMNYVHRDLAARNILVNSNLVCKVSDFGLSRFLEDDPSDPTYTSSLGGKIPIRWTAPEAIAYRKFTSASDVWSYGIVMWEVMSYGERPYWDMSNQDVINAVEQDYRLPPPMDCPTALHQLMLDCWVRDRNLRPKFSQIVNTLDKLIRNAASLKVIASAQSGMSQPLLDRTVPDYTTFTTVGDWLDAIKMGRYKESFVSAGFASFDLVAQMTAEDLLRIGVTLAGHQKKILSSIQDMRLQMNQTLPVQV
Aurora kinase B (Homo sapiens), sequence (Q96GD4 whole entry): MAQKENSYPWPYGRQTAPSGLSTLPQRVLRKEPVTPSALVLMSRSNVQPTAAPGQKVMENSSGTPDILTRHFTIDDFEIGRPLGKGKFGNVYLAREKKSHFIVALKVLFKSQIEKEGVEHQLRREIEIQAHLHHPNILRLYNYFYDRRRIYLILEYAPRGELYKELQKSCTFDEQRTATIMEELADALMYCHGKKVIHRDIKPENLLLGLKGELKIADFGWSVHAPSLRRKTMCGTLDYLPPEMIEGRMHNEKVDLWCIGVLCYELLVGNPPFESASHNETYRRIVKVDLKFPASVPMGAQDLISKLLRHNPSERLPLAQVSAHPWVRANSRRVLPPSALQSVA

Row | SMILES | logD [1] | Activity (T47D [2]) | MRT last [3] [h] | inhibition [4] [%] | inhibition (Saccharomyces cerevisiae) [%] | inhibition [5] [%] | inhibition [6] [%] | inhibition [7] [%] | inhibition [8] [%] | inhibition [9] [%] | inhibition [10] [%] | inhibition [11] [%] | inhibition [12] [%] | inhibition [13] [%] | inhibition [14] [%] | inhibition [15] [%] | Activity (MDA-MB-231 [16]) | Activity (MDA-MB-231 [17]) | inhibition (T47D [18])
1 | Cc1ccc(NC(=O)C2(C(=O)Nc3ccc(Nc4ncc(F)c(-c5cc(F)c6nc(C)n(C(C)C)c6c5)n4)cc3)CC2)cc1 | 2.51 | Active | 2 | 64 | 48 | 80 | 2 | 12 | 67 | 52 | 0 | 2 | 4 | 0 | 6 | 14 | Active | Active | –
2 | COc1cc2nccc(Oc3ccc(NC(=O)C4(C(=O)Nc5ccc(F)cc5)CC4)cc3)c2cc1OC [CABOZANTINIB] | – | – | – | – | – | – | – | – | – | – | – | – | – | – | – | – | – | – | Active

From ChEMBL document CHEMBL4406821, “Novel dual inhibitors targeting CDK4 and VEGFR2 synergistically suppressed cancer progression and angiogenesis” (Eur J Med Chem, 2019)
